Assay [1] has as its target T1, Glycerophosphocholine cholinephosphodiesterase ENPP6 (Homo sapiens) (UniProt Q6UWR7).
T1 sequence (whole entry): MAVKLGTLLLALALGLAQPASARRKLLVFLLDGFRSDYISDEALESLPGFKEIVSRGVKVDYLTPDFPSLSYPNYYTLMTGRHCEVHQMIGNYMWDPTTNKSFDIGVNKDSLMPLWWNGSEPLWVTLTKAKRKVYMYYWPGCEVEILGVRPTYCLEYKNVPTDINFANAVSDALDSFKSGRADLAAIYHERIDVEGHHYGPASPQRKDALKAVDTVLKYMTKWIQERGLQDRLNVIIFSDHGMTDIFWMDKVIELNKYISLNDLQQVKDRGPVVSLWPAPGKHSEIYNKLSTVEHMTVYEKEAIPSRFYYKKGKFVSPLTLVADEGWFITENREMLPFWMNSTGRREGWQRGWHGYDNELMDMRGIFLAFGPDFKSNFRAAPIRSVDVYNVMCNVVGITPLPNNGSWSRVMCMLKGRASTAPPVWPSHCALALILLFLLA
Nature of the assay: Inhibition of NPP6 expressed in HEK293 cells assessed as para-nitrophenylphosphoryl choline hydrolysis. The class given is cell-based. The method in brief: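 NPP6 from conditioned medium of HEK293 cells transiently transfected with human NPP6. Inhibitor at 10 μM in 1% DMSO. Substrate pNPPC at 10 mM in 100 mM Tris-HCl pH 9.0 with 500 mM NaCl and 0.05% Triton X-100, 37 °C. Absorbance read at 1 h, normalized to vehicle after cell-free-medium blank. Mean ± SD of ≥3 wells.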

Assay [2] concerns the target T2, Ectonucleotide pyrophosphatase/phosphodiesterase family member 7 (Homo sapiens) (UniProt Q6UWV6).
T2 sequence (whole entry): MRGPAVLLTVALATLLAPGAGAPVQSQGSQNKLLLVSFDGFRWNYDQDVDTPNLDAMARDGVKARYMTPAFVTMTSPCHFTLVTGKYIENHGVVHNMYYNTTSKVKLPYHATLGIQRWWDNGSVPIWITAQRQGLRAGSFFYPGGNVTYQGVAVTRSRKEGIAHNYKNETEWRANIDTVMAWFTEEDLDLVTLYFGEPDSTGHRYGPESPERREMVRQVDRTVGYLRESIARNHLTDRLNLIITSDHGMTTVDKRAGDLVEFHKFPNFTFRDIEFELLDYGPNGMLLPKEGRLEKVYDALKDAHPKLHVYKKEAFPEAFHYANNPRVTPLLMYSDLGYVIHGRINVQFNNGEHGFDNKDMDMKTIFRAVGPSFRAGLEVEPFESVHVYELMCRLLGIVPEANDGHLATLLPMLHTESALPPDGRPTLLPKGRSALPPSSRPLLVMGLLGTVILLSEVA
Nature of the assay: Inhibition of NPP7 expressed in HEK293 cells assessed as para-nitrophenylphosphoryl choline hydrolysis. The class given is cell-based. In short, it runs like this: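 NPP7 from concentrated conditioned medium of transfected HEK293 cells (human NPP7). Inhibitor at 10 μM in 1% DMSO. Substrate pNPPC at […] in 50 mM Tris-HCl pH 8.5 with 150 mM NaCl and 10 mM taurocholic acid, no EDTA, 37 °C. Absorbance taken at 1 h, vehicle-normalized after blank. Mean ± SD of ≥3 wells.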

For assay [3], the target named is T3, Autotaxin (Homo sapiens, UniProt Q13822). Nature of the assay: Competitive inhibition of human autotaxin at free state isolated from MDA-MB-231 cells assessed as blockade of FS3 substrate hydrolysis by FRET assay. The format is cell-based.
Assay [4] deals with T3, Autotaxin. Nature of the assay: Noncompetitive type inhibition of human autotaxin at enzyme-substrate complex isolated from […] assessed as blockade of FS3 substrate hydrolysis by FRET assay. In short, it runs like this:
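ATX source: ~10× concentrated serum-free conditioned medium from MDA-MB-435 cells, buffer-exchanged into 50 mM Tris pH 7.4 with 20% ethylene glycol. FS-3 300 nM–20 μM with three inhibitor levels, including zero. Buffer: 50 mM Tris pH 8.0, 140 mM NaCl, 5 mM KCl, 1 mM CaCl2/MgCl2, 30 μM stripped BSA. Run at 37 °C, ex485/em528. Ki′ from simultaneous nonlinear fit to four inhibition models; lowest residual error chosen.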

Assay [5] addresses T3, Autotaxin. Nature of the assay: Noncompetitive type inhibition of human autotaxin at free state isolated from MDA-MB-231 cells assessed as blockade of FS3 substrate hydrolysis by FRET assay. The format is cell-based.

pKi: −log10 of the molar value. Calls of active or inactive are those of the source. The calls are words filed in the database; no cut-off is given here.

The values below come from ChEMBL document CHEMBL1154760, “Optimization of a pipemidic acid autotaxin inhibitor” (J Med Chem, 2010).

For the compound `CCn1cc(C(=O)O)c(=O)c2cnc(N3CCN(C(=S)Nc4cccc(Cl)c4)CC3)nc21`, the result in assay [1] and in assay [2] was inactive.
In the case of `CCn1cc(C(=O)O)c(=O)c2cnc(N3CCN(C(=S)Nc4ccc(C)cc4)CC3)nc21`, the result in assay [1] and in assay [2] was inactive.
In the case of `CCn1cc(C(=O)O)c(=O)c2cnc(N3CCN(C(=S)Nc4cc(Cl)ccc4Cl)CC3)nc21`, the outcome in assay [1] and in assay [2] was inactive.
A word on the pKi: it is the Ki on a negative log10 scale, so that one unit is a factor of ten. Turning to `CCn1cc(C(=O)O)c(=O)c2cnc(N3CCN(C(=S)Nc4ccc(Cl)cc4)CC3)nc21`, in assay [3], the pKi is 5.24. For the same compound, the result in assay [1] and in assay [2] was inactive.
`CCn1cc(C(=O)O)c(=O)c2cnc(N3CCN(C(=S)Nc4cccc(C(F)(F)F)c4)CC3)nc21`: in assay [3], the pKi was 6.15. Besides, the outcome in assay [1] and in assay [2] was inactive.
With `CCn1cc(C(=O)O)c(=O)c2cnc(N3CCN(C(=S)Nc4cc(C)cc(C)c4)CC3)nc21`, the negative-log Ki (pKi) in assay [3] is 5.38. In addition, the outcome in assay [1] and in assay [2] was inactive.
As for `CCn1cc(C(=O)O)c(=O)c2cnc(N3CCN(C(=S)Nc4cc(C(F)(F)F)cc(C(F)(F)F)c4)CC3)nc21`, the pKi in assay [3] is 5.40. Moreover, the outcome in assay [1] and in assay [2] was inactive.
Take `CCn1cc(C(=O)O)c(=O)c2cnc(N3CCN(C(=S)Nc4cccc(F)c4)CC3)nc21`: the result in assay [1] and in assay [2] was inactive.
Regarding `CCn1cc(C(=O)O)c(=O)c2cnc(N3CCN(C(=S)Nc4cccc(OC)c4)CC3)nc21`, the result in assay [1] and in assay [2] was inactive.
Regarding `CCn1cc(C(=O)O)c(=O)c2cnc(N3CCN(C(=S)Nc4ccc(F)cc4)CC3)nc21`, the result in assay [1] and in assay [2] was inactive.
On to `CCn1cc(C(=O)O)c(=O)c2cnc(N3CCN(C(=S)Nc4ccc5nsnc5c4)CC3)nc21`, for which, in assay [3], the negative-log Ki (pKi) was 5.15. Moreover, the outcome in assay [1] and in assay [2] was inactive.
Consider `CCn1cc(C(=O)O)c(=O)c2cnc(N3CCN(C(=S)Nc4ccc(C(F)(F)F)cc4)CC3)nc21`, for which the negative logarithm of the Ki (pKi) in assay [4] and in assay [5] was 4.88 in each case. Moreover, the result in assay [1] and in assay [2] was inactive.
With `CCn1cc(C(=O)O)c(=O)c2cnc(N3CCN(C(=S)Nc4cccc(C)c4)CC3)nc21`, in assay [3], the negative-log Ki (pKi) is 5.35. In addition, the outcome in assay [1] and in assay [2] was inactive.
In the case of `CCn1cc(C(=O)O)c(=O)c2cnc(N3CCN(C(=S)Nc4ccc(I)cc4)CC3)nc21`, the outcome in assay [1] and in assay [2] was inactive.
With `CCn1cc(C(=O)O)c(=O)c2cnc(N3CCN(C(=S)Nc4cccc(I)c4)CC3)nc21`, the outcome in assay [1] and in assay [2] was inactive.
With `CCCCCCCCc1ccc(CCC(N)(CO)CCCP(=O)(O)O)cc1` (centres undefined), the pKi in assay [5] is 6.70.
